Calls of active or inactive are those of the source. The calls are words filed in the database; no cut-off is given here.
Species on record: Mus musculus
Test: Toxicity in human Capan1 cells injected BALB/cAJcl-nu-nu mouse assessed as behavior at 50 ug for 6 days in a week upto 28th days treatment started on 15th day tumor injection
Format: organism-based
Conditions: capan-1, 144 h
Method in brief: (§1)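 Female BALB/cAJcl-nu/nu mice, five weeks old, injected s.c. on the right back with 5 × 10⁶ CAPAN-1 cells in DMEM. At two weeks, mice with tumors around 5 mm were randomized to treatment or vehicle groups. Drug was given from a DMSO stock (10 mg/mL) diluted in saline, 0.2 mL i.p., 6 days/week for 4 weeks. Body weight and tumor size were taken weekly. Tumors were weighed wet at the end.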

| SMILES | Activity |
| --- | --- |
| CCOc1cc(C[C@H]2C(=O)OC[C@@H]2Cc2ccc(OCC)c(OCC)c2)ccc1O | Non-toxic |
| COc1cc(C[C@H]2C(=O)OC[C@@H]2Cc2ccc(OC)c(OC)c2)ccc1O [ARCTIGENIN] | Non-toxic |

Test system: PANC-1
Test: Cytotoxicity against human PANC1 cells assessed as cell viability after 3 hrs by WST-8 cells
Format: functional
Conditions: not given
Method in brief: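 PANC-1 cells, 2 × 10⁴/well, grown 24 h in DMEM at 37 °C in 5% CO₂. Cells were PBS-washed and then exposed 24 h to serial dilutions in nutrient-deprived medium or in normal DMEM. After a PBS wash, WST-8 in DMEM was added for 3 h and A450 was read. Viability was taken against blank and control from the mean of three wells. PC50 is the concentration killing 50% of cells preferentially in NDM.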

| SMILES | PC50 |
| --- | --- |
| CCOc1ccc(C[C@H]2COC(=O)[C@@H]2Cc2ccc(O)c(OC)c2)cc1OC | 0.49 µM |
| CCOc1cc(C[C@H]2C(=O)OC[C@@H]2Cc2ccc(OCC)c(OC)c2)ccc1O | 4.77 µM |
| CCOc1ccc(C[C@H]2COC(=O)[C@@H]2Cc2ccc(O)c(OC)c2)cc1OCC | 4.85 µM |
| CCCOc1cc(C[C@H]2C(=O)OC[C@@H]2Cc2ccc(OC)c(OCCC)c2)ccc1O | 13.6 µM |
| CCOc1cc(C[C@H]2C(=O)OC[C@@H]2Cc2ccc(OCC)c(OCC)c2)ccc1O | 0.78 µM |
| CCCOc1cc(C[C@H]2C(=O)OC[C@@H]2Cc2ccc(OC)c(OC)c2)ccc1O | 3.74 µM |
| CCCCCCOc1cc(C[C@H]2C(=O)OC[C@@H]2Cc2ccc(OC)c(OC)c2)ccc1O | 3.89 µM |
| COc1ccc(C[C@H]2COC(=O)[C@@H]2Cc2ccc(O)c(OC(C)C)c2)cc1OC | 4.16 µM |
| COc1cc(C[C@H]2C(=O)OC[C@@H]2Cc2ccc(OC)c(OC)c2)ccc1O [ARCTIGENIN] | 0.8 µM |
| CCOc1cc(C[C@H]2C(=O)OC[C@@H]2Cc2ccc(OC)c(OCC)c2)ccc1O | 0.66 µM |
| CCOc1cc(C[C@H]2COC(=O)[C@@H]2Cc2ccc(O)c(OC)c2)ccc1OC | 4.71 µM |
| COc1ccc(C[C@H]2COC(=O)[C@@H]2Cc2ccc(O)c(OCCO)c2)cc1OC | 7.7 µM |
| CCCOc1cc(C[C@H]2C(=O)OC[C@@H]2Cc2ccc(OCC)c(OCCC)c2)ccc1O | 28.6 µM |
| CCCCOc1cc(C[C@H]2C(=O)OC[C@@H]2Cc2ccc(OC)c(OC)c2)ccc1O | 7.14 µM |
| CCOc1cc(C[C@H]2C(=O)OC[C@@H]2Cc2ccc(OC)c(OC)c2)ccc1O | 3.74 µM |
| CCCOc1cc(C[C@H]2C(=O)OC[C@@H]2Cc2ccc(OC)c(OCC)c2)ccc1O | 3.54 µM |

Species on record: Mus musculus
Test: Toxicity in human Capan1 cells injected BALB/cAJcl-nu-nu mouse assessed as body weight at 50 ug for 6 days in a week upto 28th days treatment started on 15th day tumor injection
Format: organism-based
Conditions: capan-1, 144 h
Method in brief: as §1

| SMILES | Activity |
| --- | --- |
| CCOc1cc(C[C@H]2C(=O)OC[C@@H]2Cc2ccc(OCC)c(OCC)c2)ccc1O | Non-toxic |
| COc1cc(C[C@H]2C(=O)OC[C@@H]2Cc2ccc(OC)c(OC)c2)ccc1O [ARCTIGENIN] | Non-toxic |

Test system: CAPAN-1
Test: Antitumor activity against human Capan1 cells injected into BALB/cAJcl-nu-nu mouse assessed as reduction in tumor weight at 50 ug for 6 days in a week upto 28th days treatment started on 15th day tumor injection
Format: functional
Conditions: not given
Method in brief: as §1

| SMILES | inhibition |
| --- | --- |
| CCOc1cc(C[C@H]2C(=O)OC[C@@H]2Cc2ccc(OCC)c(OCC)c2)ccc1O | Active |
| COc1cc(C[C@H]2C(=O)OC[C@@H]2Cc2ccc(OC)c(OC)c2)ccc1O [ARCTIGENIN] | Active |

From ChEMBL document CHEMBL2321816, “Synthesis and antitumor evaluation of arctigenin derivatives based on antiausterity strategy” (Eur J Med Chem, 2013)
